How the values were obtained:
Hydroxyapatite = assay type: binding; details: PBS pH 7.40, 37 °C
Outline: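 20 mg synthetic hydroxyapatite incubated with 3 mL test compound in PBS (0.5 mg mL−1) at 37 °C for 0–11 d. Controls were compound alone and HA alone in PBS. Supernatant collected daily and centrifuged (1500 rpm, 8 min). Bound fraction derived from the fall in supernatant absorbance at 208 nm. Experimental groups done in duplicate.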

[1] = system: normal osteoblast-like hFOB 1.19 cell line; test: AlamarBlue cytotoxicity assay, hFOB 1.19; assay type: cell-based, human; details: for IC50: Homo sapiens
Outline: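 hFOB 1.19 osteoblast-like cells grown in 1:1 DMEM:F-12 with 0.3 mg mL−1 G418 and 10% FBS at 34 °C, 5% CO2. Seeded at 2.5 × 10^5 cell per mL, then preincubated 24 h at 34 °C. Exposed 24, 48 or 72 h to two-fold dilutions (0–200 μM), or to 1.9–15 μM. Read-out: 10% AlamarBlue, 4 h, fluorescence 560/590 nm, relative to medium control. IC50 by nonlinear regression; triplicates.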

[2] = system: human breast cancer MDA-MB-231 cell line; test: AlamarBlue cytotoxicity assay, MDA-MB-231; assay type: cell-based; details: for IC50: Homo sapiens; for relative cell live (%RCL): MDA-MB-231, 15 μM
Outline: (§1)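 MDA-MB-231 cells grown in DMEM with 1% Pen-Strep and 10% FBS at 37 °C, 5% CO2. Seeded at 2.5 × 10^5 cell per mL, then preincubated 24 h. […] Read-out: 10% AlamarBlue in PBS, 4 h, fluorescence ex 560/em 590 nm, normalised to medium control (100%). IC50 by nonlinear regression; triplicates, mean, SD, %CV.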

[3] = AlamarBlue cytotoxicity assay, MDA-MB-231; assay type: cell-based, human; details: human, MDA-MB-231 cells
Outline: as §1

[4] = cited from earlier work
[5] = Dissolution profile in FaSSGF; assay type: physicochemical; details: FaSSGF pH 1.60, 37 °C
Outline: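 Test compound stirred in 100 mL fasted-state simulated gastric fluid (HCl/NaCl, pH 1.60) at 37 °C and 150 rpm for 36 h. Dissolved drug quantified directly by UV absorbance at 208 nm (400–200 nm scan) against a reagent blank.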

[6] = Dissolution profile in PBS; assay type: physicochemical; details: PBS pH 7.40, 37 °C
Outline: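 Powdered test compound dissolved in 100 mL PBS (pH 7.40) at 37 °C with constant stirring at 150 rpm for 48 h. Release followed by UV absorbance at 208 nm (scan 400–200 nm) against a reagent blank.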

O=P(O)(O)C(O)(Cn1ccnc1)P(=O)(O)O [ZOLE, zoledronate]
time to reach maximum binding to HA (Hydroxyapatite): 8 days
maximum binding to HA (Hydroxyapatite; 0–11 d): 82%
binding to HA (Hydroxyapatite; in 1 d): 15%
IC50 ([1]; 24 h): > 200 µM
IC50 ([1]; 48 h): 86 ± 3 µM
IC50 ([1]; 72 h): 49 ± 4 µM
cell death (cell viability result in words) ([1]; hFOB 1.19, 3.8–15 μM, after 24, 48, and 72 h): no significant cell death
IC50 ([2]; MDA-MB-231, 24 h): > 200 µM
IC50 ([2]; MDA-MB-231, 48 h): > 200 µM
IC50 ([2]; MDA-MB-231, 72 h): 35 ± 4 µM
%RCL ([2]; MDA-MB-231, 3.8 μM, time not stated (Fig. 9b)): ~100%
relative cell live (%RCL) ([2]; 48 h): 80 ± 2%
relative cell live (%RCL) ([2]; 72 h): 58 ± 2%
viability at 1.9 µM [3]: ~100%
bioavailability [4]: < 1%
maximum plasma concentration [4]: 1 µM
time to reach maximum dissolution / equilibrium solubility [5]: 3 h
time to reach maximum dissolution / equilibrium solubility [6]: 30 min
dissolution (ZOLE content released, maximum reached) ([6]; 150 rpm): 100%

— paper PMC8978309 (Materials Advances, 2022)
